Consider 23 molecules from ChEMBL document CHEMBL1221279, “Synthesis, biological evaluation, and structure-activity relationship study of novel cytotoxic aza-caffeic acid derivatives” (Bioorg Med Chem, 2010).

Type in all cases: functional, cell-based
The test system of one assay is CNE. Briefly: Cytotoxicity against human CNE cells after 72 hrs by MTT assay. The procedure, abridged: (§1)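 Cells grown in MEM with 10% fetal calf serum, penicillin and streptomycin at 37 °C, 5% CO2. Exponentially growing cells seeded in quadruplicate at 5 × 10³ per well and left 24 h before compounds (DMSO stocks) were added. After 72 h exposure, MTT added for 4 h at 37 °C, formazan dissolved in DMSO, read at 570 nm. IC50 read graphically from dose–response curves.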

Another assay concerns K562. Put plainly: Cytotoxicity against human K562 cells after 72 hrs by MTT assay. The settings on record: K562, 72 h. The procedure, abridged:
as §1

The next assay has as its system A549. Briefly: Cytotoxicity against human A549 cells after 72 hrs by MTT assay. To be noted: A549, 72 h. The procedure, abridged: as §1
In general terms: Tetrazolium assays rely on reduction of a dye to a coloured formazan, in cell work by metabolically active cells.

Assay [1] can be described thus: Cytotoxicity against human ECA109 cells after 72 hrs by MTT assay. To be noted: ECa-109, 72 h. An outline of the steps:
as §1

Assay [2] in a line: Cytotoxicity against human HO8910 cells after 72 hrs by MTT assay. To be noted: HO-8910, 72 h. The procedure, abridged: as §1
In another assay the test system is PC-3. Put plainly: Cytotoxicity against human PC3 cells after 72 hrs by MTT assay. The settings on record: PC-3, 72 h. The procedure, abridged: as §1
Assay [3] can be described thus: Cytotoxicity against human Bel7404 cells after 72 hrs by MTT assay. The settings on record: BEL-7404, 72 h. An outline of the steps: as §1
A further assay concerns HL-60. Briefly: Cytotoxicity against human HL60 cells after 72 hrs by MTT assay. To be noted: HL-60, 72 h. The procedure, abridged: as §1
A further assay has as its system HeLa. Put plainly: Cytotoxicity against human HeLa cells after 72 hrs by MTT assay. The procedure, abridged:
as §1

A further assay relates to BGC-823. Put plainly: Cytotoxicity against human BGC823 cells after 72 hrs by MTT assay. To be noted: BGC-823, 72 h. An outline of the steps:
as §1

A short description of assay [4]: Cytotoxicity against human LS 174T cells after 72 hrs by MTT assay. To be noted: LS174T. An outline of the steps:
as §1

The next assay concerns KB. Put plainly: Cytotoxicity against human KB cells after 72 hrs by MTT assay. The procedure, abridged: as §1

The term IC50 denotes the point on the concentration scale where inhibition reaches its midpoint. Higher therefore signals weaker potency. Turning to `O=C(/C=C/c1ccc(O)c(O)c1)NCCN1CCOCC1`, the concentration for half-maximal inhibition (IC50) (in the assay with CNE; in the assay with K562; in the assay with A549; in assay [1]; in [2]; in the assay on PC-3) was > 200 µM each time. The IC50 (in assay [3]; in the assay on HL-60; in the assay with HeLa; in the assay with BGC-823; in assay [4]; with KB) was > 200 µM in each case.

Turning to `COc1ccc(NC(=O)COC(=O)/C=C/c2ccc(OCc3ccccc3)c(O)c2)cc1`, the half-inhibitory concentration (IC50) in the assay with CNE is > 200 µM; with K562 it was 56.1 µM; in assay [1], > 200 µM; in the assay with PC-3 it was > 200 µM; in assay [3] it was > 200 µM; with HL-60, > 200 µM. Moreover, the concentration for half-maximal inhibition (IC50) (in the assay with HeLa; in assay [4]) was > 200 µM throughout.

With `COc1ccc(/C=C/C(=O)NCCc2c[nH]c3ccccc23)cc1OC`, the concentration for half-maximal inhibition (IC50) (in the assay with CNE; in the assay with K562; in the assay with A549; in assay [1]; in assay [2]; with PC-3) was > 200 µM throughout. Moreover, the IC50 (in assay [3]; with HL-60; in the assay on HeLa; in the assay with BGC-823; in assay [4]; in the assay with KB) was > 200 µM throughout.

For the molecule `COc1ccc(/C=C/C(=O)NCCN2CCOCC2)cc1OC`, the IC50 (in the assay with CNE; with K562; in the assay on A549; in assay [1]; in [2]; in the assay on PC-3) was > 200 µM in each case. Moreover, the IC50 (in assay [3]; in the assay with HL-60; in the assay with HeLa; in the assay on BGC-823; in assay [4]; in the assay with KB) was > 200 µM throughout.

On to `Cc1ccc(NC(=O)COC(=O)/C=C/c2ccc(O)c(O)c2)cc1`, for which the IC50 in the assay with CNE was > 200 µM; with K562, > 200 µM; in [1], > 200 µM; in the assay with PC-3, > 200 µM; in assay [3], > 200 µM; in the assay with HL-60, 92.6 µM. For the same molecule, the values for the half-inhibitory concentration (IC50) (in the assay on HeLa; in assay [4]) were > 200 µM and 145 µM, respectively.

In the case of `COc1ccc(/C=C/C(=O)OCC(=O)NCc2ccco2)cc1OC`, the IC50 was > 200 µM in the assay with CNE; 0.8 µM with K562; > 200 µM in assay [1]; > 200 µM in the assay with PC-3; > 200 µM in [3]; 92.5 µM in the assay with HL-60. Further, the IC50 (in the assay with HeLa; in assay [4]) was > 200 µM throughout.

Regarding `CCOc1ccc(COc2c(OC)cc(/C=C/C(=O)OCC(=O)Nc3ccccc3)cc2OC)cc1`, the IC50 (in the assay on CNE; in the assay with K562; in [1]; in the assay on PC-3; in [3]; with HL-60) was > 200 µM each time. Also, the half-maximal inhibitory concentration (IC50) (in the assay with HeLa; in [4]) was > 200 µM in each case.

As for `COCOc1cc(/C=C/C(=O)OCC(=O)Nc2nccs2)ccc1OCc1ccccc1`, the IC50 in the assay with CNE is > 200 µM; in the assay with K562, > 200 µM; in assay [1] it was > 200 µM; in the assay on PC-3 it was > 200 µM; in [3], 130 µM; in the assay on HL-60 it was > 200 µM. Also, the half-inhibitory concentration (IC50) (with HeLa; in [4]) was > 200 µM in each case.

On to `COc1ccc(NC(=O)COC(=O)/C=C/c2cc(OC)c(OCc3ccccc3)c(OC)c2)cc1`, for which the half-inhibitory concentration (IC50) (in the assay on CNE; in the assay on K562; in [1]; with PC-3; in [3]; in the assay with HL-60) was > 200 µM throughout. Besides, the concentration for half-maximal inhibition (IC50) (with HeLa; in assay [4]) was > 200 µM throughout.

Consider `COc1ccc(NC(=O)COC(=O)/C=C/c2cc(OC)c(OCc3ccc(Cl)c(Cl)c3)c(OC)c2)cc1`, for which the IC50 in the assay with CNE was > 200 µM; in the assay with K562, > 200 µM; in assay [1], > 200 µM; in the assay with PC-3, > 200 µM; in assay [3], 97.8 µM; in the assay on HL-60 it was > 200 µM. The IC50 (in the assay with HeLa; in assay [4]) was > 200 µM in each case.

For the molecule `COCOc1cc(/C=C/C(=O)OCC(=O)NN2CCOCC2)ccc1OCc1ccccc1`, the concentration for half-maximal inhibition (IC50) is > 200 µM in the assay on CNE; 32.4 µM with K562; 143 µM in assay [1]; > 200 µM with PC-3; > 200 µM in assay [3]; 50.4 µM with HL-60. Also, the IC50 (in the assay with HeLa; in assay [4]) was > 200 µM each time.

Consider `COc1ccc(/C=C/C(=O)OCC(=O)Nc2ccccc2)cc1OC`, for which the half-inhibitory concentration (IC50) is > 200 µM in the assay with CNE; > 200 µM in the assay with K562; > 200 µM in [1]; > 200 µM with PC-3; > 200 µM in [3]; 46.4 µM in the assay with HL-60. In addition, the results for the IC50 (with HeLa; in [4]) were 193 µM and > 200 µM, respectively.

For `CCCCCNC(=O)COC(=O)/C=C/c1ccc(O)c(O)c1`, the IC50 in the assay with CNE was 170 µM; with K562 it was 121 µM; in [1], 131 µM; in the assay on PC-3 it was 155 µM; in assay [3], > 200 µM; in the assay with HL-60, 97.4 µM. Besides, the IC50 in the assay with HeLa came to 187 µM; in [4], 69.4 µM.

As for `COc1cc(/C=C/C(=O)OCC(=O)Nc2ccc(Cl)cc2)cc(OC)c1OCc1ccc(Cl)c(Cl)c1`, the concentration for half-maximal inhibition (IC50) in the assay with CNE is > 200 µM; with K562, > 200 µM; in [1] it was > 200 µM; in the assay on PC-3 it was > 200 µM; in assay [3], > 200 µM; with HL-60 it was 73.9 µM. Besides, the values for the concentration for half-maximal inhibition (IC50) (in the assay with HeLa; in [4]) were > 200 µM and 72.4 µM, respectively.

As for `O=C(COC(=O)/C=C/c1ccc(O)c(O)c1)Nc1ccccc1`, the IC50 was > 200 µM in the assay with CNE; > 200 µM with K562; > 200 µM in assay [1]; > 200 µM in the assay with PC-3; > 200 µM in assay [3]; 30.3 µM with HL-60. The concentration for half-maximal inhibition (IC50) was > 200 µM in the assay with HeLa and 117 µM in assay [4].

As for `COCOc1cc(/C=C/C(=O)OCC(=O)Nc2ccc(Cl)cc2)ccc1OCc1ccccc1`, the half-inhibitory concentration (IC50) (in the assay with CNE; in the assay with K562; in [1]; in the assay with PC-3; in [3]; in the assay on HL-60) was > 200 µM each time. Also, the 50% inhibitory concentration (IC50) (in the assay on HeLa; in [4]) was > 200 µM each time.

As for `COCOc1cc(/C=C/C(=O)OCC(=O)Nc2ccc(OC)cc2)ccc1OCc1ccccc1`, the 50% inhibitory concentration (IC50) is > 200 µM with CNE; > 200 µM with K562; > 200 µM in assay [1]; > 200 µM with PC-3; 133 µM in [3]; > 200 µM in the assay with HL-60. Besides, the values for the half-inhibitory concentration (IC50) (with HeLa; in assay [4]) were 155 µM and > 200 µM, respectively.

`COc1ccc(NC(=O)COC(=O)/C=C/c2ccc(O)c(O)c2)cc1`: the half-maximal inhibitory concentration (IC50) was > 200 µM with CNE; 79.1 µM with K562; 190 µM in assay [1]; 172 µM with PC-3; > 200 µM in assay [3]; 72.1 µM in the assay with HL-60. The IC50 was > 200 µM in the assay on HeLa and 124 µM in assay [4].

As to `O=C(COC(=O)/C=C/c1ccc(O)c(O)c1)Nc1ccc(Cl)cc1`, the 50% inhibitory concentration (IC50) in the assay on CNE was 89.6 µM; in the assay with K562, 99.4 µM; in assay [1], 175 µM; in the assay on PC-3, 160 µM; in [3] it was > 200 µM; in the assay with HL-60, 8.1 µM. For the same molecule, the IC50 in the assay on HeLa came out at 195 µM; in [4], 108 µM.

For the molecule `O=C(COC(=O)/C=C/c1ccc(O)c(O)c1)NN1CCOCC1`, the half-maximal inhibitory concentration (IC50) in the assay with CNE was > 200 µM; in the assay with K562, 56.8 µM; in assay [1], > 200 µM; with PC-3, > 200 µM; in [3] it was > 200 µM; with HL-60 it was > 200 µM. In addition, the IC50 (in the assay with HeLa; in [4]) was > 200 µM throughout.

Take `COc1ccc(/C=C/C(=O)OCC(=O)Nc2ccc(Cl)cc2)cc1OC`: the concentration for half-maximal inhibition (IC50) in the assay on CNE was > 200 µM; with K562 it was 60.2 µM; in [1], 81.9 µM; with PC-3 it was > 200 µM; in [3], 120 µM; in the assay on HL-60, 31.9 µM. Further, the concentration for half-maximal inhibition (IC50) with HeLa was 45.4 µM; in assay [4] it was > 200 µM.

Take `COCOc1cc(/C=C/C(=O)OCC(=O)NCc2ccco2)ccc1OCc1ccccc1`: the IC50 was > 200 µM in the assay on CNE; 0.3 µM in the assay with K562; > 200 µM in assay [1]; > 200 µM in the assay with PC-3; > 200 µM in assay [3]; 82.2 µM with HL-60. The IC50 (in the assay with HeLa; in assay [4]) was > 200 µM in each case.

For the molecule `CCOc1ccc(COc2c(OC)cc(/C=C/C(=O)OCC(=O)Nc3ccc(Cl)cc3)cc2OC)cc1`, the 50% inhibitory concentration (IC50) (with CNE; in the assay on K562; in assay [1]; with PC-3; in assay [3]; in the assay with HL-60) was > 200 µM in each case. For the same molecule, the IC50 (in the assay on HeLa; in assay [4]) was > 200 µM in each case.
